TbMetRS inhib: Trypanosoma brucei MetRS inhibition | purified T. brucei MetRS, ATP depletion, Kinase-Glo luminescence | inhibition, % at 11.9 µM | 360,000 compounds, 0.4% hits;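 active = inhibition above a per-plate cutoff of the control wells' mean inhibition plus 3 SD, cut at about 5.5% in these data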;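 also: 0% = DMSO wells median and 100% = median of wells with control inhibitor compound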
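Material: parasite MetRS enzyme / Replication: singlicate, one well per compound / Signal: luminescence of leftover ATP / Schedule: 2 h aminoacylation at 25 °C after 15 min preincubation / Medium: HEPES-MgCl2-KCl buffer plus DTT, spermine, BSA, pyrophosphatase / Doses: 11.9 µM single point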
DAGLB inhibitor: blocks human DAGLB lipase activity | 340,000 compounds, 0.059% hits | HEK293T DAGLB membrane lysate, EnzChek fluorogenic substrate | Q8NCG7 | inhibition, % at 5.17 µM; in the data active = inhibition above about 34%;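 also: 0% = enzyme with vehicle and 100% = wells lacking enzyme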
PLCg1 inh: blocks human PLC-gamma1 enzyme activity | inhibition, % at 12.2 µM | 370,000 compounds, 0.84% hits | purified PLC-gamma1, fluorogenic substrate, fluorescence | AID 720700; in the data active = inhibition above about 9.5%
Target sequence (P19174 whole entry, looked up): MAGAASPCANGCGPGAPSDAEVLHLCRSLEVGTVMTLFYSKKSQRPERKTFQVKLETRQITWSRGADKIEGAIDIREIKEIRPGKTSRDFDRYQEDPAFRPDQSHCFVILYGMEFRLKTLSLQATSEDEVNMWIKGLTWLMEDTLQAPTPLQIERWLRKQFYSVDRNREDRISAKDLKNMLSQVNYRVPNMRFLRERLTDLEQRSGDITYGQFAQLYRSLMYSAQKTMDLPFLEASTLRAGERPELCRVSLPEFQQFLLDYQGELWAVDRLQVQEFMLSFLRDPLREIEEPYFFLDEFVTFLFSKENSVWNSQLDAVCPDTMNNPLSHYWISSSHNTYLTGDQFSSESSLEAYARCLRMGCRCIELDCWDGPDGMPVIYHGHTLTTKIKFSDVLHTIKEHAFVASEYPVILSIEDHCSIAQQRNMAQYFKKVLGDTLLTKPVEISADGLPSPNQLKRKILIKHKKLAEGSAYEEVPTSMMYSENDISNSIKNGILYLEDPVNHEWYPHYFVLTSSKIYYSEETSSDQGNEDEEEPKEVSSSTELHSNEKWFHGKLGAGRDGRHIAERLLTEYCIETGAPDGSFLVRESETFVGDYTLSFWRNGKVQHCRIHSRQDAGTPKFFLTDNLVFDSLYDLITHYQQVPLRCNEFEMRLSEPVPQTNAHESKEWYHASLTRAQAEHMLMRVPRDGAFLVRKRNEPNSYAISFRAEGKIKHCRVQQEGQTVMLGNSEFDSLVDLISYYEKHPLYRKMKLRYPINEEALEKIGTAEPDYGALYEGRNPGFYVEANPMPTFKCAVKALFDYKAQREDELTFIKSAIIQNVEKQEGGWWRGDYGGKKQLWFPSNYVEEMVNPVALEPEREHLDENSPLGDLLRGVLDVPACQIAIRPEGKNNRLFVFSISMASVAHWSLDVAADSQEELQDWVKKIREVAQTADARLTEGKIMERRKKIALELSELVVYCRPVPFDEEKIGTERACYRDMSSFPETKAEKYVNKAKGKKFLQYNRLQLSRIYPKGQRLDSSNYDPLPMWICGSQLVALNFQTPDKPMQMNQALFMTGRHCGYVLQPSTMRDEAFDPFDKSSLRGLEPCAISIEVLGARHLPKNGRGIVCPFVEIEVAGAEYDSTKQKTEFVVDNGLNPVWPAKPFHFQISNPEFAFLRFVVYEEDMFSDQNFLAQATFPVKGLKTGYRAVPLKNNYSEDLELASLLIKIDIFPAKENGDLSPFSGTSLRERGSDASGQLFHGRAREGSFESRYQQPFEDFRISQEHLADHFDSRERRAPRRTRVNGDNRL
PLCb3 inh: inhibitors of human phospholipase C beta3; Purified PLC-beta3, fluorogenic substrate, fluorescence; 370,000 compounds, 0.18% hits; Q01970; inhibition, % at 12.2 µM; in the data active = inhibition above about 11%;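 also: 0% = median of compound wells on plate and 100% = full blocker control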
HGIII-sPLA2 inh: Inhibits HGIII-sPLA2 liposome hydrolysis, primary screen; AID 743126; 370,000 compounds, 0.56% hits; QFRET BODIPY PC-A2 liposome hydrolysis, fluorescence; inhibition, % at 12.2 µM; Q9NZ20;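 active = inhibition above mean plus 3 SD of compounds lying within the high and low control bounds, cut at about 19% in these data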;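 also: 0% = median of test compound wells and 100% = no enzyme DMSO wells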
sPLA2 confirm: human GIII-sPLA2 inhibition, confirmation; shares compounds with HGIII-sPLA2 inh; inhibition, % at 12.2 µM; 2,000 compounds, 34% hits; recombinant hGIII-sPLA2, BODIPY PC-A2 QFRET fluorescence;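 active = mean inhibition across triplicates above the hit cutoff set in the earlier primary screen, cut at about 19% in these data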;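 also: 0% = enzyme with DMSO and 100% = DMSO wells lacking enzyme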
535nm interf: 535nm fluorescence interference, HGIII-sPLA2 counter-screen; shares compounds with HGIII-sPLA2 inh; BODIPY FL product fluorescence interference, QFRET; inhibition, % at 12.2 µM; 2,000 compounds, 8.5% hits; AID 743282;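 active = average inhibition above the solvent-only control mean plus 3 SD, cut at about 6% in these data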;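 also: 0% = DMSO with substrate plus product and 100% = DMSO with substrate alone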
BODIPY interf DR: counter-screen for HGIII-sPLA2 inhibitors: 535nm fluorescence interference, dose response; shares compounds with HGIII-sPLA2 inh; BODIPY FL product fluorescence interference, cell-free; 240 tested, under 10 active; IC50, µM;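 active = IC50 at or below 10 µM; inactive = IC50 above 10 µM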
* hit, by the source's call; i = inactive; / = no result shown. In the library only some 1.9% were active in any assay of this set; here they are far more common.

SMILES	TbMetRS inhib	DAGLB inhibitor	PLCg1 inh	PLCb3 inh	HGIII-sPLA2 inh	sPLA2 confirm	535nm interf	others
C=CCNc1cccc2c1S(=O)(=O)N[C@@H](Cc1ccccc1)CO2	/	/	0	1	2	/	/
CCCCCN1CCCCC(NC(=O)Cc2ccccc2)C1=O (stereo not given)	/	/	0	2	-3	/	/
S=C(Nc1cc(Cl)cc(Cl)c1)NC(c1ccccc1)c1ccccc1	/	/	5	1	-8	/	/
COc1ccc(NC(=O)CCN2CCCCC2)cc1	-1	-2	1	-1	9	/	/
COc1cc(CNn2c(C)n[nH]c2=S)cc(Cl)c1OCC(=O)NC(C)(C)C	0	2	4	-6	29*	25*	-4
CCn1c(-c2nn(-c3ccccc3)ccc2=O)n[nH]c1=S	0	2	3	0	24*	3	-3
CP(C)(=O)CCP(=O)(c1ccccc1)c1ccccc1	0	-2	-4	1	19*	17	2
NC(=O)C1(Nc2ccc(-c3ccc(Br)cc3)cc2)CCCC1	1	2	-2	-5	20*	12	3
CCOc1cccc(C2NC(=S)NC(C)=C2C(=O)Nc2ccccc2)c1 (stereo not given)	0	1	2	0	24*	16	-2
CCCNC(=S)N1CCC(NC(=O)c2cccc(C)c2)CC1	-1	-2	4	-1	20*	13	-8
O=C(Nc1nnc(SCC(=O)N2CCCc3ccccc32)s1)c1ccc2ccccc2c1	-1	5	5	-4	20*	-49	-9
CC(=O)Nc1sc2c(c1-c1nc(-c3ccccc3)cs1)CCN(C(C)C)C2	/	/	-446	i	-44	/	/
COc1ccc2nc(NC(=O)CCN3C(=S)NC(C)(C)CC3C)sc2c1 (stereo not given)	0	9	2	-7	26*	24*	-11
COc1ccc(/C=C/C(=O)NC(=S)Nc2ccc(C(=O)O)cc2)cc1	0	1	1	-6	20*	3	-6
O=c1c2c3c(sc2nc(N2CCNCC2)n1CCc1ccccc1)CCCCC3	2	0	4	-5	20*	2	-32
COC(=O)[C@]12C[C@H](CC(=O)NCc3ccc(C)o3)C(=O)N(Cc3ccc4c(c3)OCO4)C1=C[C@H](COCc1ccccc1)O[C@@H]2C	/	/	4	1	-16	/	/
COCCSc1nnc(-c2cccnc2)n1Cc1ccccc1	/	/	-1	1	-2	/	/
CN1C2=N[C@@H](c3ccc4ccccc4c3)CC(=O)N2/C(=C\c2ccccc2)[C@H]1c1ccccc1	/	/	-16	-22	3	/	/
CC1=C(C(=O)Nc2ccccn2)C(c2ccc(Cl)cc2)NC(=S)N1 (stereo not given)	2	-1	0	3	12	/	/
S=C(NCc1ccco1)NCC(c1ccco1)N1CCCCC1 (stereo not given)	-1	-1	5	2	23*	27*	-9
COC(=O)c1ccc(S(=O)(=O)N2CCC(NC(=O)Cc3cccc(C)c3)CC2)cc1	/	/	1	1	0	/	/
O=C(O)c1ccc(N2C(=O)CC(N3CCN(c4cccc(Cl)c4)CC3)C2=O)cc1 (stereo not given)	0	-1	-2	-9	9	/	/
O=C(O)c1ccc(N2C(=O)CC(N3CCN(c4cccc(C(F)(F)F)c4)CC3)C2=O)cc1 (stereo not given)	-2	0	-4	-9	21*	2	-2
Cc1ccc(S(=O)(=O)n2ccc(-c3c(-c4ccc(F)cc4)noc3C)n2)cc1	/	/	-1	3	-6	/	/
COCC(=O)Nc1ccc2c(c1)C(=O)N(C)[C@@H]1CC[C@@H](CC(=O)OC)O[C@H]1CO2	/	/	-2	-2	6	/	/
SMILES	TbMetRS inhib	DAGLB inhibitor	PLCg1 inh	PLCb3 inh	HGIII-sPLA2 inh	sPLA2 confirm	535nm interf	others
CC(C)c1ccc(N2C(=NC(=O)C3CCCO3)SC3CS(=O)(=O)CC32)cc1 (stereo not given)	0	0	-2	-10	3	/	/
Cn1c(NC(=S)Nc2ccccc2)nc2ccccc21	-1	1	-4	-5	39*	35*	6.3*
O=C(/C=C/c1ccc2c(c1)OCO2)NCc1ccco1	-1	-1	-57	-57	20*	-2	-6
COc1ccc(C(=O)N/N=C/c2cc3ccccc3[nH]c2=S)cc1	0	8	-10	-13	44*	35*	10*
O=C(N[C@H](C(=O)N1CCC[C@H]1C(=O)NC1CCCC1)C1CCCCC1)c1ccco1	/	/	0	-4	6	/	/
Cc1cc(C(=O)NNC(=S)Nc2cccc(C(F)(F)F)c2)nn1C	-1	4	3	-7	47*	42*	2	BODIPY interf DR=>122
COc1ccc(/C=C/C(=O)NC(=S)NNC(=O)c2ccco2)cc1OC	0	1	-17	-36	20*	25*	-23
COc1ccccc1Nc1nc(-c2c(C)[nH]c3ccccc23)cs1	0	5	-30	-34	20*	20*	9.8*
N#CC(C(=S)Nc1ccccc1)c1nc2ccccc2[nH]1 (stereo not given)	-1	9	-95	-127	28*	3	7.4*
O=C(NCC(=O)N1CCc2ccccc2C1)c1ccccc1Cl	-1	-2	-2	2	0	/	/
CC(C)(C)c1ccc(S(=O)(=O)NCC2CCCO2)cc1 (stereo not given)	1	-1	-1	-6	11	/	/
CCCCC(=O)Nc1ccc(C(=O)NNC(=S)NC(=O)c2cccs2)cc1	1	1	-2	-2	24*	28*	-28	BODIPY interf DR=>122
Cc1cc(C(=O)CN2CCC(C)CC2)c(C)n1-c1ccccc1F	0	-1	-2	-11	19*	4	-22
Cc1ccc(C)c(OCCCCN2CCCCC2)c1	0	-1	-3	-4	21*	-3	-26
NC(=O)c1ncn([C@@H]2O[C@H](C(=O)N[C@H](Cc3ccccc3)C(=O)O)[C@@H](O)[C@H]2O)n1	/	/	0	2	11	/	/
C=CCn1c(-c2csc3c2CCC(C)C3)n[nH]c1=S (stereo not given)	0	-6	1	1	21*	20*	5
CC1CCN(c2c3c(nc4ncnn24)CCCC3)CC1	/	/	-2	-4	0	/	/
COc1ccc(C(=O)NC(=S)NNC(=O)c2ccccc2C)cc1	-1	-2	-1	-10	25*	29*	-1
COC(=O)[C@H]1C[C@@]2(Oc3ccc(Br)cc3)c3ccccc3N(C(=O)OC(C)(C)C)[C@H]2N1C(=O)OC(C)(C)C	/	/	-1	7	-2	/	/

Bioassay records (PubChem)
